Experimental data from ChEMBL document CHEMBL1687766, “In vitro activity of the new multivalent glycopeptide-cephalosporin antibiotic TD-1792 against vancomycin-nonsusceptible Staphylococcus isolates” (Antimicrob Agents Chemother, 2010).
Converted amounts (≈) assume the structure as drawn.

Legend:
[1] = Plasma protein binding in human; assay type: ADME, cell-free; conditions: read-out: PPB (converted)
Serum = test: Drug level in serum of healthy human; assay type: ADME, cell-free
[2] = Half life of healthy human; assay type: ADME, organism-based; conditions: in vivo
Staphylococcus aureus [3] = test: Antimicrobial activity against vancomycin-intermediate Staphylococcus aureus isolate MU50 assessed as bacterial count at 32 times MIC after 24 hrs by colony counting method; assay type: functional
Summary of the method: (§1)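 24-h time-kill run in triplicate in supplemented Mueller-Hinton broth (12.5 μg/ml Mg, 25 μg/ml Ca), adjusted to 1.1–1.3 mM Ca for daptomycin. […] Samples were taken at 0, 1, 4, 8 and 24 h and counted on BHI agar after 24 h at 35°C. Value is log10 CFU/ml change from baseline at 24 h.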

Staphylococcus aureus [4] = test: Antimicrobial activity against vancomycin-intermediate Staphylococcus aureus isolate MU50 after 24 hrs by microdilution method; assay type: functional; conditions: isolate MU50, 24 h
Summary of the method: (§2)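 Broth microdilution per CLSI, inoculum 5 × 10^5 CFU/ml, Mueller-Hinton broth with 12.5 μg/ml magnesium and 25 μg/ml calcium (SMHB). Daptomycin was instead tested in SMHB at physiologic calcium (final 1.1 to 1.3 mM). Incubation 24 h at 35°C; MIC read; run in duplicate. MBC from 5-μl samples of clear wells plated on BHI agar, 24 h at 35°C.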

Staphylococcus aureus [5] = test: Antimicrobial activity against vancomycin-intermediate Staphylococcus aureus isolate MU50 assessed as bacterial count at 4 times MIC after 24 hrs by colony counting method; assay type: functional; summary of the method: as §1
Staphylococcus aureus [6] = test: Antimicrobial activity against methicillin-resistant Staphylococcus aureus infected in patient with complicated skin and skin structure infections assessed as cure rate; assay type: functional
Staphylococcus aureus [7] = test: Antimicrobial activity against vancomycin-intermediate Staphylococcus aureus after 24 hrs by microdilution method; assay type: functional; summary of the method: as §2
Staphylococcus aureus [8] = test: Antimicrobial activity against vancomycin-intermediate Staphylococcus aureus isolate NJ992 assessed as bacterial count at 8 times MIC after 24 hrs by colony counting method; assay type: functional; summary of the method: as §1
Staphylococcus aureus [9] = test: Antimicrobial activity against vancomycin-resistant Staphylococcus aureus isolate NY after 24 hrs by microdilution method; assay type: functional; summary of the method: as §2
[10] = test system: Staphylococcus haemolyticus; test: Antimicrobial activity against vancomycin-intermediate Staphylococcus haemolyticus after 24 hrs by microdilution method; assay type: functional
Summary of the method: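 CLSI broth microdilution in supplemented Mueller-Hinton broth (12.5 μg/ml Mg, 25 μg/ml Ca), with Ca adjusted to 1.1–1.3 mM for daptomycin. Inoculum was 5 × 10^5 CFU/ml, incubated 24 h at 35°C, done in duplicate. For MBC, clear wells were plated on BHI agar and read after 24 h at 35°C.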

Staphylococcus aureus [11] = test: Antimicrobial activity against vancomycin-intermediate Staphylococcus aureus isolate NJ992 assessed as bacterial count at 16 times MIC after 24 hrs by colony counting method; assay type: functional; summary of the method: as §1
Staphylococcus aureus [12] = test: Antimicrobial activity against vancomycin-intermediate Staphylococcus aureus isolate NJ992 assessed as bacterial count at 32 times MIC after 24 hrs by colony counting method; assay type: functional; summary of the method: as §1
Staphylococcus aureus [13] = test: Antimicrobial activity against vancomycin-intermediate Staphylococcus aureus isolate MU50 assessed as bacterial count at 16 times MIC after 24 hrs by colony counting method; assay type: functional
Summary of the method: (§3)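 Time-kill in triplicate. Mid-exponential culture (OD600 ~0.3) diluted in supplemented Mueller-Hinton broth to 5 × 10^6 CFU/ml. Daptomycin was run at physiologic calcium, 1.1 to 1.3 mM. […] Samples at 0, 1, 4, 8 and 24 h were diluted in cold saline or vacuum filtered, then spiral-plated on BHI agar for 24 h at 35°C. Value is the log10 CFU/ml change from baseline at 24 h.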

Staphylococcus aureus [14] = test: Antimicrobial activity against vancomycin-resistant Staphylococcus aureus isolate MI after 24 hrs by microdilution method; assay type: functional; summary of the method: as §2
Staphylococcus aureus [15] = test: Antimicrobial activity against vancomycin-intermediate Staphylococcus aureus isolate NJ992 assessed as bacterial count at 4 times MIC after 24 hrs by colony counting method; assay type: functional; summary of the method: as §1
Staphylococcus aureus [16] = test: Antimicrobial activity against vancomycin-intermediate Staphylococcus aureus isolate MU50 assessed as bacterial count at 8 times MIC after 24 hrs by colony counting method; assay type: functional; summary of the method: as §1
Staphylococcus aureus [17] = test: Antimicrobial activity against vancomycin-intermediate Staphylococcus aureus isolate NJ992 after 24 hrs by microdilution method; assay type: functional; conditions: isolate NJ992, 24 h; summary of the method: as §2
Staphylococcus aureus [18] = test: Antimicrobial activity against vancomycin-resistant Staphylococcus aureus isolate PA after 24 hrs by microdilution method; assay type: functional; summary of the method: as §2
Staphylococcus aureus [19] = test: Antimicrobial activity against vancomycin-heteroresistant Staphylococcus aureus after 24 hrs by microdilution method; assay type: functional; summary of the method: as §2
Staphylococcus aureus [20] = test: Antimicrobial activity against vancomycin-resistant Staphylococcus aureus isolate MI assessed as bacterial count at 32 times MIC after 24 hrs by colony counting method; assay type: functional; summary of the method: as §3
Staphylococcus aureus [21] = test: Antimicrobial activity against vancomycin-resistant Staphylococcus aureus isolate MI assessed as bacterial count at 16 times MIC after 24 hrs by colony counting method; assay type: functional; summary of the method: as §3
Staphylococcus aureus [22] = test: Antimicrobial activity against vancomycin-resistant Staphylococcus aureus isolate PA assessed as bacterial count at 32 times MIC after 24 hrs by colony counting method; assay type: functional; summary of the method: as §3
Staphylococcus aureus [23] = test: Antimicrobial activity against vancomycin-resistant Staphylococcus aureus isolate MI assessed as bacterial count at 4 times MIC after 24 hrs by colony counting method; assay type: functional; summary of the method: as §3
Staphylococcus aureus [24] = test: Antimicrobial activity against vancomycin-resistant Staphylococcus aureus isolate PA assessed as bacterial count at 4 times MIC after 24 hrs by colony counting method; assay type: functional; summary of the method: as §3
Staphylococcus aureus [25] = test: Antimicrobial activity against vancomycin-resistant Staphylococcus aureus isolate MI assessed as bacterial count at 8 times MIC after 24 hrs by colony counting method; assay type: functional; summary of the method: as §3
Staphylococcus aureus [26] = test: Antimicrobial activity against vancomycin-resistant Staphylococcus aureus isolate PA assessed as bacterial count at 16 times MIC after 24 hrs by colony counting method; assay type: functional; summary of the method: as §3
Staphylococcus aureus [27] = test: Antimicrobial activity against vancomycin-resistant Staphylococcus aureus isolate PA assessed as bacterial count at 8 times MIC after 24 hrs by colony counting method; assay type: functional; summary of the method: as §3
[28] = Staphylococcus haemolyticus, 24 h

| Structure (SMILES) | log10CFU/ml (Staphylococcus aureus [3]) | MBC (Staphylococcus aureus [4]) [µg/mL] | log10CFU/ml (Staphylococcus aureus [5]) | MBC50 (Staphylococcus aureus [7]) [µg/mL] | MBC90 (Staphylococcus aureus [7]) [µg/mL] | MBC (Staphylococcus aureus [7]; Staphylococcus aureus, 24 h) [µg/mL] | MIC50 (Staphylococcus aureus [7]; Staphylococcus aureus, 24 h) [µg/mL] | MIC90 (Staphylococcus aureus [7]; Staphylococcus aureus, 24 h) [µg/mL] | log10CFU/ml (Staphylococcus aureus [8]) | MBC (Staphylococcus aureus [9]) [µg/mL] | MIC (Staphylococcus aureus [9]) [µg/mL] | MBC50 [10] [µg/mL] | MBC90 [10] [µg/mL] | MBC [10, 28] [µg/mL] | MIC50 [10, 28] [µg/mL] | MIC90 [10, 28] [µg/mL] | log10CFU/ml (Staphylococcus aureus [11]) | log10CFU/ml (Staphylococcus aureus [12]) | log10CFU/ml (Staphylococcus aureus [13]) | MBC (Staphylococcus aureus [14]) [µg/mL] | further results |
| --- | --- | --- | --- | --- | --- | --- | --- | --- | --- | --- | --- | --- | --- | --- | --- | --- | --- | --- | --- | --- | --- |
| CN[C@H](CC(C)C)C(=O)N[C@H]1C(=O)N[C@@H](CC(N)=O)C(=O)N[C@H]2C(=O)N[C@H]3C(=O)N[C@H](C(=O)N[C@H](C(=O)NCCCO/N=C(\C(=O)N[C@@H]4C(=O)N5C(C(=O)[O-])=C(C[n+]6ccccc6)CS[C@H]45)c4nc(N)sc4Cl)c4cc(O)cc(O)c4-c4cc3ccc4O)[C@H](O)c3ccc(c(Cl)c3)Oc3cc2cc(c3O[C@@H]2O[C@H](CO)[C@@H](O)[C@H](O)[C@H]2O[C@H]2C[C@](C)(N)[C@H](O)[C@H](C)O2)Oc2ccc(cc2Cl)[C@H]1O | – | – | – | – | – | – | – | – | – | – | – | – | – | – | – | – | – | – | – | – | fraction unbound [1]: 0.51; Drug uptake (Serum): 4.65 µg/mL; half-life [2]: 6.8 h |
| CN[C@H](CC(C)C)C(=O)N[C@H]1C(=O)N[C@@H](CC(N)=O)C(=O)N[C@H]2C(=O)N[C@H]3C(=O)N[C@H](C(=O)N[C@H](C(=O)O)c4cc(O)cc(O)c4-c4cc3ccc4O)[C@H](O)c3ccc(c(Cl)c3)Oc3cc2cc(c3O[C@@H]2O[C@H](CO)[C@@H](O)[C@H](O)[C@H]2O[C@H]2C[C@](C)(N)[C@H](O)[C@H](C)O2)Oc2ccc(cc2Cl)[C@H]1O [VANCOMYCIN] | 4.41 | 4 (≈ 2.76 µM) | 2.71 | 4 (≈ 2.76 µM) | 8 (≈ 5.52 µM) | 4 (≈ 2.76 µM) | 4 (≈ 2.76 µM) | 8 (≈ 5.52 µM) | 4.3 | 128 (≈ 88.3 µM) | 64 (≈ 44.2 µM) | 4 (≈ 2.76 µM) | 8 (≈ 5.52 µM) | 4 (≈ 2.76 µM) | 4 (≈ 2.76 µM) | 8 (≈ 5.52 µM) | 4.58 | 4.79 | 4.48 | > 2050 | Activity (Staphylococcus aureus [6]): 91.9%; MIC (Staphylococcus aureus [7]; Staphylococcus aureus, 24 h): 4 µg/mL (≈ 2.76 µM); MIC [10, 28]: 4 µg/mL (≈ 2.76 µM); MIC (Staphylococcus aureus [14]): 1020 µg/mL (≈ 707 µM); log10CFU/ml (Staphylococcus aureus [15]): 2.88; log10CFU/ml (Staphylococcus aureus [16]): 3.32; MBC (Staphylococcus aureus [17]): 8 µg/mL (≈ 5.52 µM); MIC (Staphylococcus aureus [17]): 8 µg/mL (≈ 5.52 µM); MBC (Staphylococcus aureus [18]): 64 µg/mL (≈ 44.2 µM); MIC (Staphylococcus aureus [18]): 32 µg/mL (≈ 22.1 µM); MBC50 (Staphylococcus aureus [19]): 4 µg/mL (≈ 2.76 µM); MBC90 (Staphylococcus aureus [19]): 8 µg/mL (≈ 5.52 µM); MBC (Staphylococcus aureus [19]; Staphylococcus aureus, 24 h): 4 µg/mL (≈ 2.76 µM); MIC (Staphylococcus aureus [19]; Staphylococcus aureus, 24 h): 4 µg/mL (≈ 2.76 µM); MIC50 (Staphylococcus aureus [19]; Staphylococcus aureus, 24 h): 4 µg/mL (≈ 2.76 µM); MIC90 (Staphylococcus aureus [19]; Staphylococcus aureus, 24 h): 8 µg/mL (≈ 5.52 µM) |
| CC(=O)NC[C@H]1CN(c2ccc(N3CCOCC3)c(F)c2)C(=O)O1 [LINEZOLID] | 4.8 | 32 (≈ 94.9 µM) | 3.19 | 8 (≈ 23.7 µM) | 32 (≈ 94.9 µM) | 1 (≈ 2.96 µM) | 2 (≈ 5.93 µM) | 2 (≈ 5.93 µM) | 3.66 | 0.5 (≈ 1.48 µM) | 0.25 (≈ 0.741 µM) | 8 (≈ 23.7 µM) | 32 (≈ 94.9 µM) | 1 (≈ 2.96 µM) | 2 (≈ 5.93 µM) | 2 (≈ 5.93 µM) | 3.98 | 4.89 | 4.25 | 16 (≈ 47.4 µM) | log10CFU/ml (Staphylococcus aureus [20]): 4.52; log10CFU/ml (Staphylococcus aureus [21]): 3.64; MIC (Staphylococcus aureus [4]): 1 µg/mL (≈ 2.96 µM); log10CFU/ml (Staphylococcus aureus [22]): 4.95; log10CFU/ml (Staphylococcus aureus [23]): 1.31; log10CFU/ml (Staphylococcus aureus [24]): 3.24; log10CFU/ml (Staphylococcus aureus [25]): 1.55; MIC (Staphylococcus aureus [14]): 1 µg/mL (≈ 2.96 µM); log10CFU/ml (Staphylococcus aureus [15]): 2.13; log10CFU/ml (Staphylococcus aureus [16]): 3.26; log10CFU/ml (Staphylococcus aureus [26]): 4.24; MBC (Staphylococcus aureus [17]): 2 µg/mL (≈ 5.93 µM); MIC (Staphylococcus aureus [17]): 1 µg/mL (≈ 2.96 µM); MBC (Staphylococcus aureus [18]): 4 µg/mL (≈ 11.9 µM); log10CFU/ml (Staphylococcus aureus [27]): 4.2; MBC (Staphylococcus aureus [19]; Staphylococcus aureus, 24 h): 1 µg/mL (≈ 2.96 µM); MIC50 (Staphylococcus aureus [19]; Staphylococcus aureus, 24 h): 2 µg/mL (≈ 5.93 µM); MIC90 (Staphylococcus aureus [19]; Staphylococcus aureus, 24 h): 2 µg/mL (≈ 5.93 µM) |
